# Bioassay records: PubChem, several laboratories
# Rows were chosen to be rich in hits. Some 2.2% of all compounds tested hit in one or more screens of this group.
# Jurkat NFkB inh: inhibitors of induced NF-kB luciferase reporter, primary screen, TCR NF-kB activation inhibitor project, cell-based, luminescence, uHTS. Jurkat, PMA/ionomycin-induced NF-kB luciferase reporter. inhibition, % at 4 µM. hit rate 0.53% among 330,000; in the data active means inhibition above about 50%
# miR-122 sensor: miR-122 Renilla sensor signal increase in Huh7, primary screen, miR-122 inhibitor project, cell-based, single point, plate reader; Huh7 miR-122 Renilla luciferase sensor, 48 h; neutral wells = 0, positive control = 100; activation (reporter increase), % at 12.5 µM; hit rate 0.3% among 340,000; AID 602342, 2012;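 active means mean replicate activation score at least 90 and every replicate individually at or above 90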;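 further: higher luciferase means less miR-122 activity so hits act as miR-122 inhibitors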
# NR2E3 ag-1: inhibitors of NR2E3-RetCOR corepressor binding, primary screen, NR2E3 agonist project, biochemical, TR-FRET, GST-NR2E3, biotin-RetCOR | Photoreceptor-specific nuclear receptor (Homo sapiens), Q9Y5X4 | 1536-well | inhibition of corepressor binding, % at 4.78 µM | hit rate 0.12% among 320,000 | AID 2300, 2010;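 active means percent inhibition above the cutoff of mean plus 3 SD of all tested compounds, set per screening campaign, cut at about 20% in these data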
# Target sequence (Q9Y5X4 whole entry, looked up): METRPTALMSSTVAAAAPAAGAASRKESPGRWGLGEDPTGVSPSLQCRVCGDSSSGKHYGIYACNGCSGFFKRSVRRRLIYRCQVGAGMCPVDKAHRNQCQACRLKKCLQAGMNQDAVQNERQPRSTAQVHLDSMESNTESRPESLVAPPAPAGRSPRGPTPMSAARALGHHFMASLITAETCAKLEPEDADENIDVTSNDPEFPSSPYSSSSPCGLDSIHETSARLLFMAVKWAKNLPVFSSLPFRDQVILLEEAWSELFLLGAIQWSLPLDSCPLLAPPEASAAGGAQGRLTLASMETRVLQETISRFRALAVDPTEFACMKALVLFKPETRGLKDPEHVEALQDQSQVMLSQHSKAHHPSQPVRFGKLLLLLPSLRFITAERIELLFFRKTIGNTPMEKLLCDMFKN
#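 System: GST-tagged NR2E3 plus biotinylated RetCOR corepressor; Buffer or medium: pH 7.5 Tris-based buffer; Probe or stimulus: RetCOR corepressor, biotinylated, 7 nM; Doses: compound at 4.8 µM, single dose; Schedule: 5 h incubation at 4 °C; Technique: time-resolved FRET; Evaluation: percent inhibition of TR-FRET ratio; Replication: one well per compound, singlicate testing.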
# FGF22 binding: binders of human FGF22 protein, primary screen, FGF22 synaptogenesis inhibitor project, biophysical, thermal shift, single point; hit rate 1.5% among 340,000; activity (Tm shift, normalised), % at 9.99 µM; AID 651658, 2012; recombinant FGF22 thermal shift, SYPRO orange fluorescence; percent of sucrose octasulfate shift, DMSO zero;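 active means mean Tm shift, scaled 0 neutral to 100 positive control, at about 1.3% or above, every replicate too, limit read from the data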
# Target sequence (Q9HCT0 whole entry, looked up): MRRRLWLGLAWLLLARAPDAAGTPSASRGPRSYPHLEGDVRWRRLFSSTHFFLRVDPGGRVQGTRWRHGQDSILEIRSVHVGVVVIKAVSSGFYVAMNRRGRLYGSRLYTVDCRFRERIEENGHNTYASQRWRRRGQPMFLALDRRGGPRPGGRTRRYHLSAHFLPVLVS
# NR2E3 ag-2: NR2E3 agonists in two-hybrid cells, primary screen, cell-based, luminescence, CHO-S, Gal4-NCOR/VP16-NR2E3. luciferase. inhibition of corepressor binding, % at 3.98 µM. hit rate 0.35% among 360,000. AID 602229, 2012;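 active means inhibition above the mean of all tested compounds plus 3 SD, cut at about 70% in these data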;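 further: higher means lower luciferase signal from less NR2E3 corepressor binding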
# 697 NFkB inh: inhibitors of PMA/ionomycin-induced NF-kB reporter, 697 cells, primary screen, B-cell NF-kB inhibitor project, cell-based, luminescence, uHTS | hit rate 0.33% among 330,000 | 697 B-cell NF-kB luciferase reporter, 16 h | inhibition, % at 4 µM; in the data active means inhibition above about 35%
# A number is an active result; i = inactive; nt = no result shown; [ ] = remark or other dose.
SMILES,Jurkat NFkB inh,miR-122 sensor,NR2E3 ag-1,FGF22 binding,NR2E3 ag-2,697 NFkB inh
O=C(N/N=C/c1ccc(OCc2cnc(Cl)s2)cc1)c1ccncc1,i,nt,i,43.2,i,i
O=S(=O)(c1ccc(NC(=S)Nc2ccc3c(c2)OCO3)cc1)N1CCOCC1,i,i,i,nt,i,i
CCn1cc2nc(SCC(=O)Nc3ccc(OC)c(OC)c3)n(Cc3ccc(OC)cc3)c(=O)c2n1,i,i,i,i,i,i
C[C@@H]1CN([C@H](C)CO)C(=O)c2cc(-c3ccc(C#N)cc3)cnc2O[C@@H]1CN(C)C(=O)c1cccnc1,nt,nt,nt,i,nt,nt
CC(=O)N(C)C[C@H]1Oc2cc(-c3ccccc3)ccc2S(=O)(=O)N([C@@H](C)CO)C[C@@H]1C,nt,i,nt,i,nt,nt
O=C(CN1CCOCC1)N[C@@H]1CC[C@H](CCNC(=O)C2CCCC2)O[C@H]1CO,nt,i,nt,i,nt,nt
O=C(Nc1ccc(Nc2ccccc2)cc1)N1CCOCC1,i,i,i,nt,i,i
C[C@@H]1CN([C@@H](C)CO)C(=O)c2cccc(NS(=O)(=O)c3ccc(Cl)cc3)c2O[C@@H]1CN(C)Cc1ccc(C(=O)Nc2ccccc2N)cc1,nt,129[16.7 µM],nt,i,nt,nt
Cc1ccc(-c2ccc3c(c2)O[C@H](CN(C)Cc2ccc(F)cc2)[C@@H](C)CN([C@H](C)CO)S3(=O)=O)cc1,nt,98[16.7 µM],nt,i,nt,nt
CCCn1nc(C(=O)N2CCN(c3ccccn3)CC2)c2ccccc2c1=O,i,i,nt,44,i,i
C[C@H](CO)N1C[C@H](C)[C@H](CN(C)S(=O)(=O)c2cccs2)Oc2ncc(-c3cccc(C(F)(F)F)c3)cc2C1=O,nt,i,nt,i,nt,nt
O=C(C[C@@H]1C[C@H]2c3cc(NC(=O)Nc4ccccc4F)ccc3O[C@H]2[C@@H](CO)O1)NCc1cc(F)ccc1F,nt,i,nt,i,nt,nt
COc1ccc(COCC(O)CN2CCC(C(N)=O)CC2)cc1OC (stereo not given),i,nt,i,44,i,i
CC(C)NC(=O)N1C[C@H]2[C@@H](c3ccccc31)[C@@H](CO)N2C(=O)NC(C)C,nt,i,nt,nt,nt,nt
CC(=O)Nc1cccc(-c2cn3ccc(C)cc3n2)c1,i,nt,i,i,i,i
COc1ccc(O)c(C(=O)CC(=O)c2ccccc2C)c1,i,i,i,i,i,i
COC(=O)Cc1nnn2c1[C@H](C)[C@@H](OC)c1cccc(Cl)c1-2,nt,nt,nt,82,nt,nt
N/C(=N\OC(=O)COc1ccc(Cl)cc1Cl)c1ccccn1,i,i,i,i,i,i
O=C(C[C@@H]1CC[C@H](NC(=O)C2CCC2)[C@H](CO)O1)NCCCN1CCOCC1,nt,nt,nt,i,nt,nt
Cc1noc(C)c1NC(=O)N[C@@H]1CC[C@@H](CC(=O)Nc2ccccc2)O[C@@H]1CO,nt,nt,nt,i,nt,nt
Cc1ccc(S(=O)(=O)NC(C)(C)CN2CCC(Cc3ccccc3)CC2)cc1,i,i,i,43.7,i,i
Fc1ccc(N2CCN(Cc3ccccn3)CC2)cc1,i,i,i,43.8,i,i
CC(=O)Nc1ccc(S(=O)(=O)N2CCCC2C(=O)Nc2ccc3c(c2)OCCO3)cc1 (stereo not given),i,i,i,44,i,i
O=C(CC1CC1)N1CC2(C1)[C@@H](c1ccccc1)[C@@H](CO)N2C(=O)c1cnccn1,nt,nt,nt,i,nt,nt
C[C@@H]1CN([C@@H](C)CO)C(=O)c2cccc(NS(=O)(=O)c3ccccc3)c2O[C@@H]1CN(C)Cc1ccc(C(=O)Nc2ccccc2N)cc1,nt,181[16.7 µM],nt,i,nt,nt
SMILES,Jurkat NFkB inh,miR-122 sensor,NR2E3 ag-1,FGF22 binding,NR2E3 ag-2,697 NFkB inh
CCOCCCNc1c2c(nc3cc(-c4ccc(F)cc4)nn13)CCC2,i,nt,i,43,i,i
CCCCN1C(=O)C(CC(=O)NCCCN(C)C)CC(C(=O)N(CC)CC)=C1C (stereo not given),nt,i,nt,43,i,nt
COC(=O)Cn1cnc2sc3c(c2c1=O)CCCC3,i,i,i,43,i,i
COc1ccc(NS(=O)(=O)c2ccc(O)c(NC(=O)c3ccc(S(=O)(=O)N4CCCCCC4)cc3)c2)cc1,i,i,i,nt,i,i
COc1cccc(C(=O)c2c[nH]c(C(=O)NCCCN3CCOCC3)c2)c1,i,nt,i,43,i,i
CC1Sc2ccc(S(=O)(=O)N3CCN(c4ccccc4)CC3)cc2NC1=O (stereo not given),i,i,i,i,i,i
COc1cc(C)c(S(=O)(=O)NOCc2ccc([N+](=O)[O-])cc2)c(C)c1C,i,323,i,i,i,i
O=C(Nc1cccc(-n2cnnn2)c1)c1cccs1,i,i,i,i,i,i
Cc1cccc(-c2ccc([C@H]3[C@H]4CN(S(=O)(=O)c5cccc(C)c5)CCCCN4[C@H]3CO)cc2)c1,nt,i,nt,18,nt,nt
O=C(CSc1ncnc2sccc12)Nc1ccccc1,i,i,i,43,i,i
COc1cc(NC(=O)CSc2ncnc3scc(-c4ccccc4)c23)c(C(=O)O)cc1OC,i,nt,i,43,i,i
CN1C(=O)c2cc(NC(=O)c3cnccn3)ccc2OC[C@H]2O[C@@H](CC(=O)N[C@@H]3CCN(Cc4ccccc4)C3)CC[C@H]21,nt,i,nt,i,nt,nt
FC(F)Sc1ccc(NC(=S)NC2CCCCC2)cc1,i,121,i,nt,i,i
O=C(Nc1nccs1)C1CC(=O)N(Cc2ccco2)C1 (stereo not given),i,nt,i,43,i,i
COc1ccc(CN2[C@H](CO)[C@@H]3c4ccccc4N(C(=O)c4ccccc4)C[C@@H]32)cc1,nt,i,nt,i,nt,nt
CCOC(=O)C1(Cc2cccc(OC)c2)CCN(CCO)CC1,i,i,i,44,i,i
Cn1c(-c2ccccc2)cc2ccccc21,i,i,i,i,i,i
Cc1ccc(-c2cc(N)n[nH]2)cc1,i,i,i,nt,i,i
CC(=O)Nc1ccc2[nH]c3ccccc3c2c1,i,i,i,nt,i,i
CN1CCN(C(=O)/C(=C/c2ccc(F)cc2)c2ccsc2)CC1,i,nt,i,42.9,i,i
Cc1ccc(S(=O)(=O)Nc2ccc3cn[nH]c3c2)cc1C,i,i,nt,44,i,i
CS(=O)(=O)N1[C@@H]2c3ccc(-c4ccccc4)c(=O)n3C[C@H]1[C@H](CO)[C@H]2C(=O)NCC1CC1,nt,i,nt,i,nt,nt
